Test [1] concerns the target Matrix metalloproteinase-9 (Homo sapiens) (UniProt P14780). Description: Inhibition recombinant MMP9 at 100 uM. The arrangement: scale not given: the % may be the effect or the level left. In short, it runs like this:
(§1)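 Pro-enzyme (MMP-8 expressed in CHO-K1 cells; MMP-9 recombinant) was activated with 1 mM APMA for 1 h at 37 °C. Active enzyme concentration was determined by titration with recombinant N-TIMP-1, using Knight fSSP or NFF-3 substrate.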

Test [2] deals with Macrophage metalloelastase (Homo sapiens) (UniProt P39900). Description: Inhibition recombinant MMP12 at 100 uM. The arrangement: scale not given: the % may be the effect or the level left. The gist of the method: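 Recombinant MMP-12 was expressed directly in active form, with no zymogen activation step. Active concentration was determined by recombinant N-TIMP-1 titration, with Knight fSSP or NFF-3 as substrate.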
Macrophage metalloelastase (Homo sapiens), sequence (P39900 106-470 limits assumed): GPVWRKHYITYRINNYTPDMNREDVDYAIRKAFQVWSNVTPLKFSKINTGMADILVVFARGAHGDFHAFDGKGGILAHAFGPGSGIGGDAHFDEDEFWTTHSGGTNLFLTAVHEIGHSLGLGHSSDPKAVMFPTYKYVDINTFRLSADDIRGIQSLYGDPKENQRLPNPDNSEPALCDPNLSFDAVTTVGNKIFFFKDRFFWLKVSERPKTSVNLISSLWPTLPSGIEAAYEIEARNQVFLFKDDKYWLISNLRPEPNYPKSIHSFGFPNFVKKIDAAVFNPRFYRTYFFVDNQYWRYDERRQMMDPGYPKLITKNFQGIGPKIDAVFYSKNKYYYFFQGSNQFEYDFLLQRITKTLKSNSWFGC

The target in test [3] is T1, Collagenase 3 (Homo sapiens, UniProt P45452). Description: Activity of human recombinant MMP13. The arrangement: concentration or dose not given beside the values. The gist of the method:
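Recombinant full-length human proMMP-13, activated with 1 mM APMA for 2 h at 37 °C and active-site titrated with N-TIMP-1. Run in 1536-well format in Tris·HCl pH 7.5, 100 mM NaCl, 10 mM CaCl2, 0.05% Brij-35, 0.3% DMSO. Triple-helical FRET substrate fTHP-15 (Mca/Dnp). Stopped with EDTA after 4 h at 25 °C; fluorescence read at ex 325/em 450 nm. Dose-response in triplicate, 10-point 1:3 dilutions from 40 μM; IC50 from four-parameter sigmoidal fit.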

Test [4] has as its target T2, Interstitial collagenase (Homo sapiens) (UniProt P03956).
T2 sequence (whole entry): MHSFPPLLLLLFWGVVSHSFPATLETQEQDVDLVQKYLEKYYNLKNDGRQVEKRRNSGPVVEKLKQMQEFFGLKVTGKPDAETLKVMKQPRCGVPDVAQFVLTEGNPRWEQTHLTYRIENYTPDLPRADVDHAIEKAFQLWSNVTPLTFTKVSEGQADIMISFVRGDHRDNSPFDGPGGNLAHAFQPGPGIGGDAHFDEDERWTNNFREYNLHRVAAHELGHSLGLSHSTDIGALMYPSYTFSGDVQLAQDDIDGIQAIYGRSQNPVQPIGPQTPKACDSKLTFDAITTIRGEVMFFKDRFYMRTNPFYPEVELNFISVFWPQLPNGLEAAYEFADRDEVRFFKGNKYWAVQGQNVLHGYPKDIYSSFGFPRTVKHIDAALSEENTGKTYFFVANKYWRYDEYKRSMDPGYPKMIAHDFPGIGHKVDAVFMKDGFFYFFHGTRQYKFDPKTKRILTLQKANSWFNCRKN
The test can be described thus: Inhibition recombinant MMP1 at 100 uM. The arrangement: scale not given: the % may be the effect or the level left. In short, it runs like this:
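Enzyme source: proMMP-1 expressed in E. coli and refolded from inclusion bodies. Activated with 1 mM APMA plus 0.1 equiv MMP-3(Δ248-460) for 6 h at 37 °C. The MMP-3 fragment was then removed by size-exclusion chromatography. Active enzyme was quantified by titration with recombinant N-TIMP-1, using Knight fSSP or NFF-3 as substrate.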

The target of test [5] is 72 kDa type IV collagenase (Homo sapiens) (UniProt P08253). Description: Inhibition recombinant MMP2 at 100 uM. The arrangement: scale not given: the % may be the effect or the level left.
72 kDa type IV collagenase (Homo sapiens), sequence (P08253 110-660 limits assumed): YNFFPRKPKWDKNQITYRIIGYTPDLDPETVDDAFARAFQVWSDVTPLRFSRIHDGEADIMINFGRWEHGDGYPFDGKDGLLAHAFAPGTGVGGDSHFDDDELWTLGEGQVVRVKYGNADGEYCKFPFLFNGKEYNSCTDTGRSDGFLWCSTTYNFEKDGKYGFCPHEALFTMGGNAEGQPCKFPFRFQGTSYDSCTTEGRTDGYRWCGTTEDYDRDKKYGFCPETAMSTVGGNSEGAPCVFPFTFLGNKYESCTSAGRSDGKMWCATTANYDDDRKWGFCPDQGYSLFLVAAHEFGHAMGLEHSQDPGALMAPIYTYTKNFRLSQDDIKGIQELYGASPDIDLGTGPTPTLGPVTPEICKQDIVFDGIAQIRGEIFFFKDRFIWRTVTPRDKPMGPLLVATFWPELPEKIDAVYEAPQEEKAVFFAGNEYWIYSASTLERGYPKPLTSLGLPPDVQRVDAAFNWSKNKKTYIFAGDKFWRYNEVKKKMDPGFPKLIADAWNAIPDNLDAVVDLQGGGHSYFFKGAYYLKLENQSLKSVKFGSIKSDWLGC
Test [6] addresses Stromelysin-1 (Homo sapiens) (UniProt P08254). The test can be described thus: Inhibition recombinant MMP3 at 100 uM. Also on record: scale not given: the % may be the effect or the level left. The gist of the method:
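ProMMP-3 was expressed in E. coli and folded from inclusion bodies. It was activated with 5 μg/mL chymotrypsin at 37 °C for 2 h, and chymotrypsin was then inactivated with 2 mM diisopropylfluorophosphate. Active concentration was set by N-TIMP-1 titration, with Knight fSSP or NFF-3 as substrate.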

The target in test [7] is Neutrophil collagenase (Homo sapiens) (UniProt P22894). The test can be described thus: Inhibition recombinant MMP8 expressed in CHO-K1 cells at 100 uM. Format: cell-based. The arrangement: scale not given: the % may be the effect or the level left. The gist of the method: as §1
Neutrophil collagenase (Homo sapiens), sequence (P22894 101-467 limits assumed): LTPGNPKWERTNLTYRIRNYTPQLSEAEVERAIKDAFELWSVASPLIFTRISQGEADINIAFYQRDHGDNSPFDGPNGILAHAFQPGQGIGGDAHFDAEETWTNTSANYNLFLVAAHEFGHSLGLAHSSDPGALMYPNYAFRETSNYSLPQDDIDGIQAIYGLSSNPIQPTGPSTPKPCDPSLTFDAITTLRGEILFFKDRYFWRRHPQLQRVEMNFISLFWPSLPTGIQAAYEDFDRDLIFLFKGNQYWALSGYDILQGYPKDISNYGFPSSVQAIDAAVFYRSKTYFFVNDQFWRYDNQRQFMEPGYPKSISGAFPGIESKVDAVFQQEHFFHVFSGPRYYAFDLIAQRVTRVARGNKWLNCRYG
In test [8] the target is T1, Collagenase 3. Description: Inhibition of human recombinant MMP13 expressed in Escherichia coli.

The structures appear in SMILES notation.

Stromelysin-1 (Homo sapiens), sequence (P08254 100-477 limits assumed): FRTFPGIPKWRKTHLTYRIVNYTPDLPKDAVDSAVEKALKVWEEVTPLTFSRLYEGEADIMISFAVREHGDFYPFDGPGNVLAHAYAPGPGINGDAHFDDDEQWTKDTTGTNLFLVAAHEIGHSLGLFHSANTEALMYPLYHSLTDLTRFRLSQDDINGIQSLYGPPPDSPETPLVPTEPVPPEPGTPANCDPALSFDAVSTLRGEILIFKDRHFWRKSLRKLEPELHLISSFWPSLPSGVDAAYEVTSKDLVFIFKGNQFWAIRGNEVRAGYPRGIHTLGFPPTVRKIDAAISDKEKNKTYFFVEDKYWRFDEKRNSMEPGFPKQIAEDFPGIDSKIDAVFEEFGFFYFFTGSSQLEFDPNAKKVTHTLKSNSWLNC
Matrix metalloproteinase-9 (Homo sapiens), sequence (P14780 whole entry): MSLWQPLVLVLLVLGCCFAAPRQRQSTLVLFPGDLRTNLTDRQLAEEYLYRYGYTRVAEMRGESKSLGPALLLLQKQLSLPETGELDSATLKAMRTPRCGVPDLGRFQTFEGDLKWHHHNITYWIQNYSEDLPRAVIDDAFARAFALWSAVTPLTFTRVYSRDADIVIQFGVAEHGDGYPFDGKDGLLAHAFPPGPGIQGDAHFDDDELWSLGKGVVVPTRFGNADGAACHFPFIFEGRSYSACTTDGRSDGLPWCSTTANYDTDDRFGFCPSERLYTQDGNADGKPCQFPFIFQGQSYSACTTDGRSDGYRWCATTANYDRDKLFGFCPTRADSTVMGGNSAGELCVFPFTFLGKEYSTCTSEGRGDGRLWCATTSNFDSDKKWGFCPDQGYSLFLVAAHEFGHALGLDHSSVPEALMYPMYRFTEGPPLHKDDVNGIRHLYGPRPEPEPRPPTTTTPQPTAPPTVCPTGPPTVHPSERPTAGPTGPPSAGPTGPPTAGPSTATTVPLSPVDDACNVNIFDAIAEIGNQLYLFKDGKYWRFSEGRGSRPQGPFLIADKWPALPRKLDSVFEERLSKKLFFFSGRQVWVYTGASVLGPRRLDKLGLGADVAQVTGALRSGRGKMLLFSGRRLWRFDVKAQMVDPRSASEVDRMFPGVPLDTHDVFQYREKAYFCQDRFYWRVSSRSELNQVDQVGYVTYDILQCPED

In the case of `COc1cc(OC)cc(-c2nnc(Nc3nc4c(F)cccc4s3)o2)c1`, the Activity in test [1] came out at 75%; in test [2], 64%; on Collagenase 3 [3] it was 35%; in test [4], 96%; in test [5], 73%; in test [6], 95%. Besides, in test [7], the Activity is 36%.

As for `COc1ccc(CSc2nc(C)cc(O)n2)cc1`, the Activity was determined as 66% in test [1]; 72% in test [2]; 25% at Collagenase 3 [3]; 98% in test [4]; 47% in test [5]; 97% in test [6]. The Activity in test [7] worked out at 80%.

For `O=C1NC(=O)C(CCc2ccncc2)(C2CCCCC2)C(=O)N1`, the Activity came to 27% in test [1]; 21% in test [2]; 35% at Collagenase 3 [3]; 47% in test [4]; 49% in test [5]; 96% in test [6]. The Activity in test [7] came to 50%.

As to `Oc1nc(SCc2ccc(Cl)cc2)nc2c1CCC2`, at Collagenase 3 [8], the IC50 (usually the concentration that inhibits the measured activity by half) turned out to be 10.3 µM.

Take `C=CCN1C(=O)/C(=C2/Sc3ccccc3N2CCCS(=O)(=O)O)SC1=S`: the Activity in test [1] worked out at 100%; in test [2], 100%; on Collagenase 3 [3] it was 36%; in test [4], 96%; in test [5] it was 100%; in test [6], 100%. Moreover, the Activity in test [7] came to 100%.

As for `O=C1NC(=O)C(CCc2ccncc2)(c2ccccc2)C(=O)N1`, the Activity in test [1] was determined as 3%; in test [2] it was 1%; on Collagenase 3 [3], 14%; in test [4] it was 27%; in test [5], 17%; in test [6] it was 87%. Also, the Activity in test [7] came to 8%.

With `COc1ccc(C2C(C(C)=O)=C(C)N=c3s/c(=C\c4cc(C)n(C)c4C)c(=O)n32)c(OC)c1` (stereo unspecified), the IC50 on Collagenase 3 [8] is > 40 µM.

On to `CCOC(=O)/C(C#N)=C1/C=Nc2ccccc2N1`, for which the Activity is 99% in test [1]; 100% in test [2]; 62% at Collagenase 3 [3]; 94% in test [4]; 100% in test [5]; 96% in test [6]. The Activity in test [7] was 80%. At Collagenase 3 [8], the half-maximal inhibitory concentration (IC50) was 3.4 µM.

On to `CCN1C(=O)/C(=C2/Sc3ccccc3N2CCCS(=O)(=O)O)SC1=S`, for which the Activity in test [1] is 14%; in test [2], 94%; at Collagenase 3 [3] it was 4%; in test [4] it was 88%; in test [5], 80%; in test [6], 90%. The Activity in test [7] stood at 100%.

For the molecule `CCCCCCOc1ccc(C(CC(=O)O)C(N)=O)cc1` (stereo unspecified), the Activity in test [1] is 0%; in test [2], 0%; at Collagenase 3 [3], 15%; in test [4], 91%; in test [5] it was 0%; in test [6], 43%. Besides, in test [7], the Activity was 10%.

Regarding `COc1cc(-n2nc(C)c3c2OC(N)=C(C#N)C3c2ccccc2)c(Cl)c(Br)c1O` (stereo unspecified), the IC50 on Collagenase 3 [8] is > 40 µM.

As for `O=C(O)CCC(NS(=O)(=O)c1ccc(-c2ccccc2)cc1)C(=O)O` (stereo unspecified), the Activity was determined as 14% in test [1]; 2% in test [2]; 4% at Collagenase 3 [3]; 25% in test [4]; 7% in test [5]; 63% in test [6]. Further, in test [7], the Activity was 2%. Also, the IC50 at Collagenase 3 [8] came to 2.1 µM.

Take `Cc1nn(-c2ccccc2)c2sc(-c3nnc(S)o3)cc12`: the Activity in test [1] came out at 100%; in test [2], 75%; on Collagenase 3 [3] it was 45%; in test [4], 68%; in test [5], 100%; in test [6], 75%. The Activity in test [7] stood at 32%. On Collagenase 3 [8], the half-maximal inhibitory concentration (IC50) turned out to be 0.9 µM.

As for `COC(=O)c1ccc(CSc2nc(O)c3c(-c4cccs4)csc3n2)o1`, the Activity in test [1] was determined as 100%; in test [2], 92%; at Collagenase 3 [3], 42%; in test [4] it was 93%; in test [5], 100%; in test [6], 92%. Also, the Activity in test [7] came to 94%.

Turning to `CCOC(=O)C1CCCN(c2nc3ccccc3nc2C(C#N)C(=O)OCC)C1` (stereo unspecified), the IC50 on Collagenase 3 [8] was determined as 13.3 µM.

In the case of `O=C(CSCc1nc(O)n[nH]1)NCCOc1cccc(Oc2ccccc2)c1`, the Activity in test [1] was 27%; in test [2] it was 33%; at Collagenase 3 [3], 35%; in test [4] it was 85%; in test [5] it was 19%; in test [6], 96%. The Activity in test [7] was determined as 34%.

For the origin of these results see ChEMBL document CHEMBL1140992, “High throughput screening of potentially selective MMP-13 exosite inhibitors utilizing a triple-helical FRET substrate” (Bioorg Med Chem, 2009).
